# From PubChem BioAssay
# GPR7 antag: GPR7 receptor antagonists, primary screen, cell-based, fluorescence, single concentration. Neuropeptides B/W receptor type 1 (Homo sapiens), P48145. GPR7-expressing cells, fluorescence antagonist assay. inhibition, % at 4.4 µM. 290,000 compounds, 1.1% hits; in the data active = inhibition above about 16%, passing the limit was not always enough;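 also: cells stimulated with the agonist NPW; 0% = agonist with vehicle and 100% = vehicle without agonist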
# Target sequence (P48145 whole entry, looked up): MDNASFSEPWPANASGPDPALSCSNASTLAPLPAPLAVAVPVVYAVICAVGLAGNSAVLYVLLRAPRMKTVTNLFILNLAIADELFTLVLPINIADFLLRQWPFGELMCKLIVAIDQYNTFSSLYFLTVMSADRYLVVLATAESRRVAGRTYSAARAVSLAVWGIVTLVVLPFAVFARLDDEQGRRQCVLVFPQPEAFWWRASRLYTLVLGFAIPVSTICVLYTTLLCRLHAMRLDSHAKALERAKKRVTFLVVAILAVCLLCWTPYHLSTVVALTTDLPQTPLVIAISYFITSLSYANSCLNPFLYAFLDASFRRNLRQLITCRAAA
# GalR3 antag: GalR3 antagonists in HEK293 cells, primary screen, cell-based, fluorescence readout. HEK293 GalR3-CNG cAMP membrane potential fluorescence; galR3 body fused to GalR1 C-terminus. Galanin receptor type 3 (Homo sapiens), O60755. inhibition, % at 3 µM. AID 651719, 2012. 360,000 compounds, 0.44% hits;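 active = inhibition above the screen-wide average plus 3 SD, cut at about 13% in these data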;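 also: forskolin and galanin both at EC90 stimulate the cells; cAMP rise reported by CNG channel membrane potential dye signal; 0% = forskolin plus galanin with DMSO and 100% = forskolin alone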
# OX1R antag-1: OX1R (HCRTR1) antagonists, primary screen, fluorescence, CHO/OX1R cells, Fluo-8 calcium, orexin A. Orexin/Hypocretin receptor type 1 (Homo sapiens), O43613. Fluo-8 calcium fluorescence. inhibition, % at 5 µM. 330,000 compounds, 0.43% hits;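 active = inhibition above its plate's threshold, mean inhibition of all tested compounds on the plate plus 3 SD, cut at about 37% in these data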;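 also: 0% = orexin A challenge wells and 100% = SB-334867-A antagonist wells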
# Target sequence (O43613 whole entry, looked up): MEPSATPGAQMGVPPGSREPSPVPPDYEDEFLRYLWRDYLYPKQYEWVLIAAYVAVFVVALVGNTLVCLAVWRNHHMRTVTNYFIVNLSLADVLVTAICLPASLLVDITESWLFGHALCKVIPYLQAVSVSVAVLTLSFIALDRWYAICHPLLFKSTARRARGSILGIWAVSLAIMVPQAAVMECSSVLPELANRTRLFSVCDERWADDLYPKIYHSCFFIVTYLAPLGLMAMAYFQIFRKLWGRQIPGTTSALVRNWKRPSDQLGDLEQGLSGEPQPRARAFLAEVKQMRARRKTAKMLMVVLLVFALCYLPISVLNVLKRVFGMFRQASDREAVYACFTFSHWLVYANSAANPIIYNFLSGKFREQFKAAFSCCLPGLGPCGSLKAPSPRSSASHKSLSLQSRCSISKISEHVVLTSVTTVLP
# OX1R antag-2: antagonists of human orexin 1 receptor (OX1R); 330,000 compounds, 1.8% hits; AID 485270, 2010; OX1R-expressing cells, FRET antagonist read-out; inhibition, % at 6.6 µM; in the data active = inhibition mostly above about 38%, no sharp cut-off; inactive = mostly below about 40%;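 also: 0% = agonist challenge alone and 100% = reference antagonist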
# CHO parental Ca: ATP-evoked calcium signal inhibitors, parental CHO, primary screen, counter-screen for OX1R antagonist project, cell-based, fluorescence, Fluo-8 calcium dye; parental CHO-K1, ATP-induced calcium, Fluo-8 fluorescence; inhibition, % at 5.6 µM; 330,000 compounds, 0.63% hits; AID 463079, 2010;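 active = inhibition above that plate's mean sample inhibition plus 3 SD, cut at about 26% in these data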;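 also: 0% = ATP-challenged DMSO wells and 100% = DMSO wells without ATP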
#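 Assay system: untransfected parental CHO cell line. Also added: ATP agonist challenge. Dosing: one dose, 5.6 µM nominal. Measured by: Fluo-8 fluorescence. Read-out: % inhibition. Benchmarks: ATP wells versus no-ATP DMSO wells. Repeats: no replicates.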
# OX1R Fluo8 conf: OX1R (HCRTR1) antagonists, confirmation, fluorescence, CHO/OX1R cells, Fluo-8 calcium, orexin A; shares compounds with OX1R antag-1; orexin A calcium Fluo-8 fluorescence; inhibition, % at 5 µM; 1,100 compounds, 38% hits; in the data active = inhibition above about 29%;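 also: 0% = agonist challenge alone and 100% = reference antagonist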
# CHO Ca triplic: ATP-evoked calcium inhibition in parental CHO, counter-screen for OX1R antagonist project, cell-based, fluorescence, CHO-K1, triplicate; 1,100 compounds, 9.3% hits; ATP-induced calcium, Fluo-8 fluorescence; inhibition, % at 5.6 µM; AID 492965, 2010; shares compounds with OX1R antag-1;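 active = inhibition above a per-plate limit, the mean inhibition of that plate's test compounds plus 3 SD, cut at about 25% in these data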;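 also: 0% = ATP challenge with DMSO and 100% = DMSO without ATP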
# Active calls of the source: *; nt = not tested or not shown. Shown are actives, neighbours in structure and some others; about 3.1% of the full set was active somewhere.
SMILES,GPR7 antag,GalR3 antag,OX1R antag-1,OX1R antag-2,CHO parental Ca,OX1R Fluo8 conf,CHO Ca triplic
Clc1cccc(Cl)c1CON/C=N/c1ncnc2sccc12,-6.0,-3.4,-23.4,30.9,-2.9,nt,nt
O=C(c1cc2cc([N+](=O)[O-])ccc2s1)N1CCCCC1,-8.9,-3.6,-16.2,19.8,-13.9,nt,nt
CCCCOc1ccc(S(=O)(=O)Nc2cc(OC)ccc2OC)cc1,9.8,-8.7,50.9*,14.9,16.7,2.6,5.1
CCOc1ccc(CCNC(=O)CS(=O)Cc2nc(-c3ccc(C)cc3)oc2C)cc1OCC (stereo unspecified),-8.6,3.6,-1.4,26.7,-30.6,nt,nt
CCCC(C(=O)NC(C)(C)C)N(CCN1CCOCC1)C(=O)CNS(=O)(=O)c1ccccc1 (stereo unspecified),-4.2,-8.8,-17.6,4.5,-19.5,nt,nt
CC(C)(C)N(Cc1ccccc1)C(=O)COC(=O)C1CC1,nt,-3.6,-20.7,11.1,-8.1,nt,nt
COc1ccccc1C(=O)Nc1nc2cc3c(cc2s1)OCO3,-3.6,-4.8,-11.0,23.1,-7.6,nt,nt
CN(CC(=O)N1CC(=O)N(CCc2ccccc2)C(=O)C1)S(=O)(=O)c1cccc2nsnc12,-15.4,-3.2,-11.6,31.8,-10.2,nt,nt
COCCCNC(=O)CCCN1C(=O)c2cccnc2Sc2ccccc21,5.7,4.5,-25.7,3.9,0.2,nt,nt
O=C1CS(=O)(=O)c2ccccc2N1,-7.6,-12.4,-3.3,4.8,-6.6,nt,nt
Cc1ccc(C(CNC(=O)c2ccco2)N2CCN(C)CC2)cc1 (stereo unspecified),nt,-1.5,5.1,5.5,-10.2,nt,nt
COc1ccc(C(=O)/C(C#N)=N/Nc2ccc([N+](=O)[O-])cc2)cc1,0.2,-1.2,30.5,56.0,23.3,17.2,55.1*
CCCN1C(=O)/C(=C/c2ccc(N3CCOCC3)cc2)NC1=S,1.1,-7.6,26.2,4.1,24.1,15.0,19.0
CC(=O)c1ccc2c(c1)N(Cc1ccc3ccccc3c1)C(=O)C(C)S2 (stereo unspecified),nt,-7.0,nt,nt,nt,nt,nt
CC(C)CN=CC1=C(O)c2ccccc2C1=O,-9.1,-2.2,-20.0,21.4,-21.2,nt,nt
CCSC1=N/C(=C\C=C2/Oc3ccccc3N2CC)C(=O)S1,3.3,-6.5,31.7,42.5,12.5,15.9,12.2
O=C(CSCc1cccc(CSCC(=O)Nc2ccc3ccccc3c2)n1)Nc1ccc2ccccc2c1,-13.6,-4.5,38.0,32.8,11.8,30.5*,12.2
COc1ccc(CN(C(=O)CSc2nnc(-c3ccc(F)cc3)o2)c2ccc(F)cc2)cc1,-7.4,-8.9,-8.6,22.8,-6.3,nt,nt
O=C(O)/C=C/C(=O)Nc1ccc(C(=O)c2ccccc2)cc1,0.8,-7.3,9.1,0.8,0.1,nt,nt
Fc1ccc(NC(=S)NC2CCN(Cc3ccccc3)CC2)cc1,3.7,-7.1,-13.2,14.5,-5.0,nt,nt
CSc1nnc2c3cc(F)ccc3n(C)c2n1,-3.3,-2.2,-18.9,19.1,1.8,nt,nt
Cc1ccc(S(=O)(=O)NCCNS(=O)(=O)c2ccccc2Br)cc1,nt,-4.3,-9.3,10.6,-6.7,nt,nt
CCOC(=O)C1CCN(C2=NC(=O)/C(=C/c3ccc(Cl)cc3)S2)CC1,7.0,-6.0,-10.7,0.8,-11.8,nt,nt
O=C(CCNC(=O)N1CC(=O)Nc2ccccc21)Nc1ccc(Br)cc1F,-0.5,-7.9,-20.4,7.3,-14.3,nt,nt
CC(=O)Nc1cccc(-c2ccnc3c2CC(C)(C(=O)Nc2cccc(C(C)=O)c2)O3)c1 (stereo unspecified),nt,-5.5,nt,nt,nt,nt,nt
SMILES,GPR7 antag,GalR3 antag,OX1R antag-1,OX1R antag-2,CHO parental Ca,OX1R Fluo8 conf,CHO Ca triplic
CN(C(=O)COC(=O)c1ccc(Cl)c(S(=O)(=O)N2CCCCC2)c1)C1(C#N)CCCCC1,nt,-4.8,6.6,3.0,-5.7,nt,nt
CC(C)C(=O)N1CCN(c2ccc(NC(=O)COc3ccccc3[N+](=O)[O-])cc2)CC1,-21.7,0.5,27.8,50.9,8.1,27.2,3.8
Cc1nn(-c2ccccc2)c2nc(N)c(C#N)c(-c3ccc(O)c(O)c3)c12,-4.3,-1.9,36.2,9.0,2.7,34.0*,5.7
COc1cccc(CN2CCN(S(=O)(=O)c3ccc(Cl)s3)CC2)c1,9.6,-0.6,-32.9,20.4,-0.3,nt,nt
Cc1ccsc1C(=O)N1CCC1(C)C(=O)NS(=O)(=O)c1cccc(F)c1 (stereo unspecified),nt,-4.1,nt,nt,nt,nt,nt
Cc1c(C(=O)Nc2ccc(S(=O)(=O)N(C)C3CCN(C)CC3)cc2)oc2c(Cl)cccc12,nt,0.5,42.7*,7.0,10.1,0.5,0.0
O=C(Cc1ccccc1)n1nc(-c2ccco2)nc1SCc1ccccc1,3.4,-4.9,39.6*,8.3,-4.2,5.4,-0.6
CCOC(=O)C(C(=O)OCC)c1c([N+](=O)[O-])c(=O)n2c3c(cccc13)CCC2,-13.6,-9.0,-2.4,4.6,-11.7,nt,nt
O=C(N/N=C/c1ccc([N+](=O)[O-])cc1)c1cc2ccccc2o1,-4.0,-7.2,-5.2,18.7,-11.1,nt,nt
O=[N+]([O-])c1ccc(N2CCOCC2)nc1,-6.0,-2.5,1.0,17.6,-5.3,nt,nt
CCC(C)(C)n1nnnc1C(c1ccc(OC)c(OC)c1)N1CCN(c2cccc(OC)c2)CC1 (stereo unspecified),4.4,-1.7,-18.4,34.5,-27.9,nt,nt
CC(NCc1cccc(OCc2ccccc2)c1)C(O)c1ccccc1 (stereo unspecified),5.3,-3.8,-29.0,5.6,-5.2,nt,nt
O=C(Cn1ncc(Cl)c(Cl)c1=O)c1ccc(Cl)cc1,8.5,-1.4,21.6,13.8,13.0,42.7*,30.7*
COC(=O)Nc1cc(C(=O)c2ccc(Cl)cc2Cl)c[nH]1,3.5,-12.1,-5.1,-4.6,4.3,nt,nt
COc1ccc(C(=O)NCC2CCN(C(=O)C(=O)c3cc4ccccc4o3)CC2)c(OC)c1,nt,-5.3,nt,nt,nt,nt,nt
COc1cc(C)ccc1OCC(=O)OCC(=O)c1[nH]c(C)c(C(C)=O)c1C,nt,-3.9,11.2,5.1,-3.8,nt,nt
O=C(O)c1cc([N+](=O)[O-])c(Sc2nc3ccccc3[nH]2)c([N+](=O)[O-])c1,5.5,-12.4,2.3,19.2,0.2,nt,nt
C=CCCC1CN(Cc2ccc(OC)cc2)S(=O)(=O)c2c(Oc3ccc(OC)cc3)cccc2O1 (stereo unspecified),nt,-4.9,nt,nt,nt,nt,nt
COc1cc(CN2CC(=O)N(c3ccccc3Cl)C2=S)cc(OC)c1OC,-15.1,-9.0,39.4,38.6,1.5,68.0*,0.6
